Measurements collected from several papers.
Lines come from different studies, so protocols differ.
Host: human

| Structure (SMILES) | system | setting | endpoint | result |
| --- | --- | --- | --- | --- |
| CCNCCCNC/C=C\CNCCCNCC | plasma | intravenous, 100 mg, patients, infusion | clearance | 5510 mL/min |
| CS(=O)(=O)CCC#N | plasma | oral, 300 mg, single dose, fasted | CL/F | 0.217 mL/min/kg |
| Cn1cc(-c2cnc3cnn(S(=O)(=O)c4cnc5ccc(-c6cnn(C)c6)cn45)c3c2)cn1 | plasma | oral, 300 mg, single dose, fasted, healthy volunteers | CL/F | 12.8 L/h |
| c1cnc2ccc(Nc3nc(NC4CC4)c4nc[nH]c4n3)cc2c1 | plasma | oral, 400 mg/m², patients | CL/F | 115 L/h |
| OC[C@H]1O[C@@H](c2ccc(Cl)c(Cc3ccc(O[C@H]4CCOC4)cc3)c2)[C@H](O)[C@@H](O)[C@@H]1O | urine | oral, 25 mg, single dose | renal clearance | 21.1 mL/min |
| CCOc1ccc(Cc2cc([C@@H]3O[C@H](CO)[C@@H](O)[C@H](O)[C@H]3O)ccc2Cl)cc1 | plasma | oral, multiple doses, steady state | CL/F | 21.1 L/h |
| COc1cc(C(=O)NC2CCN(C)CC2)c(F)cc1Nc1ncc(C(F)(F)F)c(Oc2cccc3c2C(=O)N(C)C3)n1 | plasma | oral, 100 mg, multiple doses, once daily, patients | CL/F | 10.4 L/h |
| Cc1ccc(C(=O)N(CCCN)[C@@H](c2oc3cc(Cl)ccc3c(=O)c2Cc2ccccc2)C(C)C)cc1 | plasma | intravenous, 8 mg/m², single dose, patients, infusion | clearance | 23.1 mL/min |
